One test addresses Cathepsin B (Homo sapiens, UniProt P07858). In words: Inhibition of cathepsin B. In outline: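 Cathepsin B (2 nM) in pH 6.1 phosphate/NaCl/DTT/EDTA/Tween-20 buffer, preincubated with inhibitor (in DMSO) for 5 min at 37 °C. Cbz-Phe-Arg-AMC 2.5 µM then added and AMC followed for 5 min (ex 355/em 450 nm). Five inhibitor levels spanning 10–90% inhibition, in duplicate. IC50 from V_i/V_o plots, converted as K_i = IC50 − E_t/2.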

A further test concerns the target T1, Cathepsin K (Homo sapiens, UniProt P43235).
T1 sequence (P43235 whole entry): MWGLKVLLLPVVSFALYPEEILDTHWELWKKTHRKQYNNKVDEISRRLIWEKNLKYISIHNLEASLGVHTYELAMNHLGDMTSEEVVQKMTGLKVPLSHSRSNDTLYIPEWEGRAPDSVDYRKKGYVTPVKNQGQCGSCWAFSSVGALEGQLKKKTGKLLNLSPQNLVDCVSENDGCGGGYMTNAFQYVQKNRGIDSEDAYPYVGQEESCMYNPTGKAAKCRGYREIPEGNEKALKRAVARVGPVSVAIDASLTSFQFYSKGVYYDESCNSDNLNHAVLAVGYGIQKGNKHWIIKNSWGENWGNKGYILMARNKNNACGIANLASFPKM
Kind of test: Inhibition of cathepsin K. In outline: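 Cathepsin K at 10 nM, preincubated 5 min at 37 °C with DMSO-delivered inhibitor in pH 6.1 sodium phosphate buffer with NaCl, DTT, EDTA, Tween-20. Then 2.5 µM Cbz-Phe-Arg-AMC; AMC release monitored for 5 min (ex 355/em 450 nm). Duplicates at five inhibitor concentrations giving 10–90% inhibition. K_i = IC50 − E_t/2, with IC50 from V_i/V_o versus concentration.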

A further test concerns the target Procathepsin L (Homo sapiens, UniProt P07711). In words: Inhibition of cathepsin L.
The target of the next test is Cathepsin S (Homo sapiens, UniProt P25774). Kind of test: Inhibition of cathepsin S. The gist of the method: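 Cathepsin S 0.7 nM with inhibitor (added in DMSO), 5 min at 37 °C in pH 6.1 phosphate buffer containing NaCl, DTT, EDTA and Tween-20. IC50 from V_i/V_o plot, converted to K_i via IC50 − E_t/2.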

pKi: −log10 of the molar value.

Drawing on ChEMBL document CHEMBL1143066, “Characterization and optimization of selective, nonpeptidic inhibitors of cathepsin S with an unprecedented binding mode” (J Med Chem, 2007), this text covers Ki for three compounds.

The pKi is the negative decadic logarithm of the Ki, by convention in mol/L. Low values mean a high Ki, high ones a low Ki.

Sequence of Cathepsin S (P25774 whole entry): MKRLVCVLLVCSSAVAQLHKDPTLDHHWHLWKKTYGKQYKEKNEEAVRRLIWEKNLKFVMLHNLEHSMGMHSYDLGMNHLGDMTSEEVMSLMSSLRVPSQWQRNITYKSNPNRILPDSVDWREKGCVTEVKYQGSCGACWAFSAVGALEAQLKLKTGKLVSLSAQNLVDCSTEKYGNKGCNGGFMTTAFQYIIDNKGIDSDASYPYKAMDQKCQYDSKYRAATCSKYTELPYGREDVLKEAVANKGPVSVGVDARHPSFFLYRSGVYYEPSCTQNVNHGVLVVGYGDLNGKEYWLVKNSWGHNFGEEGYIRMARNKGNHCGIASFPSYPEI
Sequence of Procathepsin L (P07711 whole entry): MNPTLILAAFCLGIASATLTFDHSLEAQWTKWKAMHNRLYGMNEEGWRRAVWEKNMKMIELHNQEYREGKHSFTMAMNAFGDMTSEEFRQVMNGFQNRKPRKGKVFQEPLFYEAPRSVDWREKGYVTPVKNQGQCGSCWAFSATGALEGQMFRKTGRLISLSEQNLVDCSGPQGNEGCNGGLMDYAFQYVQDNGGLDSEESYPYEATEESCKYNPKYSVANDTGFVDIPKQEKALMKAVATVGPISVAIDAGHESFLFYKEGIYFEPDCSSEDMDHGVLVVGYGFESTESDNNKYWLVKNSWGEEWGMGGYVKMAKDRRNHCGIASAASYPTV

With `O=CCOc1ccccc1-c1ccc(F)c(F)c1F`, the pKi at Cathepsin B is under 4.82; at Cathepsin K, 5.82.
As for `CC(C)Cc1ccc(-c2ccccc2OCC=O)c(F)c1F`, the pKi at Cathepsin B was under 4.82; on Cathepsin K, 5.91; at Procathepsin L it was under 4.82; on Cathepsin S, 8.02.
Take `CCCc1ccc(-c2ccccc2OCC=O)c(F)c1F`: the values for the pKi at Cathepsin B, at Cathepsin K and at Cathepsin S were under 4.82, 5.89 and 7.31, respectively.
